In ChEMBL document CHEMBL4024800, “α-Amino-β-carboxymuconate-ε-semialdehyde Decarboxylase (ACMSD) Inhibitors as Novel Modulators of De Novo Nicotinamide Adenine Dinucleotide (NAD+) Biosynthesis” (J Med Chem, 2018):
≈ marks a conversion by molar mass, not a printed value. One block for each compound: values may come before it. Calls of active or inactive are those of the source. No cut-off for these calls is given here.

Experiments:
[1] = Apparent passive permeability from apical to basolateral side in MDCK2-MDR1 cells at 3 uM after 90 mins by LC-MS/MS analysis; format: ADME, cell-based, Canis lupus familiaris; details: dog, MDCK-MDR1
Outline: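 MDCKII-MDR1 monolayers, HBSS transport medium pH 7.4; compound 3 μM for 90 min, run with and without a P-gp inhibitor, n = 3. Quantified by LC-MS/MS as analyte/internal-standard peak-area ratio; monolayer integrity checked with Lucifer yellow. Papp given in nm/sec, A>B.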

[2] = target: T1, 2-amino-3-carboxymuconate-6-semialdehyde decarboxylase (Homo sapiens, UniProt Q8TDX5); assay: Inhibition of human ACMSD expressed in Pichia pastoris using ACMS as substrate by coupled spectrophotometric assay
Outline: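 Recombinant enzyme purified from Pichia pastoris; ACMS substrate generated in a pre-assay mix from 10 μM 3-hydroxyanthranilic acid by Ralstonia metallidurans 3-hydroxyanthranilate 3,4-dioxygenase, formation monitored at 360 nm. Enzyme and compound then added together; activity from initial rate of absorbance decrease minus a no-enzyme control. Serial dilutions, 1.0% DMSO throughout. IC50 from concentration–response curves, mean ± SD of three independent experiments.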
Target sequence in this assay (Q8TDX5 whole entry): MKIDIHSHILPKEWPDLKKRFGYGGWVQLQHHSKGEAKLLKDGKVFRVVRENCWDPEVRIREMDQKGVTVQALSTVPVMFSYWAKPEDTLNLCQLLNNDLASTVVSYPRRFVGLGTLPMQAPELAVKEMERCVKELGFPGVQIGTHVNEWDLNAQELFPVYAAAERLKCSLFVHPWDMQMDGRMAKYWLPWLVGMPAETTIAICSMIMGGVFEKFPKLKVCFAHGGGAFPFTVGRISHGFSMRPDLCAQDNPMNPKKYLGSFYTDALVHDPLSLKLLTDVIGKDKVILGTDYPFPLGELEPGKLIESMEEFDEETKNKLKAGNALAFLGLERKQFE

[3] = target: T2, Nuclear receptor subfamily 1 group I member 2 (Homo sapiens, UniProt O75469); assay: Activity at PXR (unknown origin)
T2 sequence (O75469 whole entry): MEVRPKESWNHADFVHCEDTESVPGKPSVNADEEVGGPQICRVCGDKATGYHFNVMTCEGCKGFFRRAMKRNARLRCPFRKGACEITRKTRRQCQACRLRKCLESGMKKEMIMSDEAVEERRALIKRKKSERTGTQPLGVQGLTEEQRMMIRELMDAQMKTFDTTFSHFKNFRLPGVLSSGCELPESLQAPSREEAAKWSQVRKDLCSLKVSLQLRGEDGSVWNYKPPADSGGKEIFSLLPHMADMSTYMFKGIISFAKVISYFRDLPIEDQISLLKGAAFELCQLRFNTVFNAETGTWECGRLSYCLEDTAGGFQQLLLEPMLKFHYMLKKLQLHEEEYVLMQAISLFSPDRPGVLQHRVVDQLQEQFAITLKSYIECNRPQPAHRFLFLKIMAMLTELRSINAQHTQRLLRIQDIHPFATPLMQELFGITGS
Outline: (§1)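 Eight-point serial dilutions tested in an in-house AlphaScreen-based nuclear receptor panel; activity derived from nonlinear regression curves.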

[4] = Cmax in CD1 mouse at 5 mg/kg, po measured up to 8 hrs after dose; format: ADME, organism-based; parameters: dose 5 mg/kg, route oral; details: in vivo
Outline: (§2)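 Mice dosed orally at 5 mg/kg in 0.5% (w/v) HPMC in water with 5% (v/v) DMSO; blood, liver and kidney concentrations followed to 8 h. AUC0–8h given in h·ng/mL; parameters reported as means.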

HepG2 = assay: Cytotoxicity against human HepG2 cells assessed as reduction in cell viability after 4 hrs by celltiter-glo assay; format: cell-based; details: hepg2, 4 h
Outline: (§3)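 HepG2 or AML12 cells, 5 × 10^3 per well, exposed to compound for 4 h at 37 °C. Viability read as ATP by CellTiter-Glo luminescence; tamoxifen control.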

[5] = Drug uptake in mouse central nervous system at 5 mg/kg, po in presence of P-gp inhibitor Elacridar; format: ADME, organism-based; details: in vivo
[6] = Oral bioavailability in CD1 mouse at 5 mg/kg measured up to 8 hrs after dose; format: ADME, organism-based; details: in vivo; outline: as §2
[7] = AUClast in mouse liver at 5 mg/kg, po measured up to 8 hrs post dose; format: ADME, organism-based; parameters: dose 5 mg/kg, time < 8 hr, route oral; outline: as §2
[8] = Half life in CD1 mouse at 0.5 mg/kg, iv measured up to 24 hrs post dose; format: ADME, organism-based; details: in vivo
Outline: (§4)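 Mice given 0.5 mg/kg IV in saline containing 5% (v/v) DMSO and 20% (v/v) PEG400; blood pharmacokinetic parameters reported as means.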

[9] = target: Voltage-gated inwardly rectifying potassium channel KCNH2 (Homo sapiens, UniProt Q12809); assay: Displacement of red fluorescent channel ligand tracer from human ERG expressed in CHO cell membranes
Outline: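 Fluorescence polarisation kit: membranes from CHO cells stably expressing hERG, with a red fluorescent high-affinity tracer; competitors detected by tracer displacement, seen as lowered polarisation. Final DMSO 1%; E-4031 reference.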

[10] = Drug uptake in mouse central nervous system at 5 mg/kg, po; format: ADME, organism-based; details: in vivo
[11] = Tmax in CD1 mouse at 5 mg/kg, po measured up to 8 hrs post dose; format: ADME, organism-based; details: in vivo; outline: as §2
Cytochrome P450 2C19 = Cytochrome P450 2C19 (Homo sapiens, UniProt P33261); assay: Inhibition of recombinant human CYP2C19 expressed in baculosomes expression system using fluorogenic-BOMCC as substrate by fluorescent homogeneous assay; format: ADME
Outline: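 Recombinant CYP baculosomes with fluorogenic substrates, at concentrations below their Km; homogeneous fluorescence read-out, run in triplicate. IC50 classes: <1 μM potent, 1–10 μM moderate, >10 μM weak or none.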

[12] = Solubility of compound in PBS buffer at pH 7.4 after 24 hrs by UV/vis-spectroscopic analysis; format: physicochemical
Outline: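 Compound in PBS pH 7.4 with 1% DMSO mixed, incubated 24 h and vacuum-filtered; filtrate read by UV/vis and relative solubility calculated from summed readings against a standard. Reported in mg/mL.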

[13] = Clearance in CD1 mouse at 0.5 mg/kg, iv measured up to 24 hrs post dose; format: ADME, organism-based; details: in vivo; outline: as §4
[14] = AUClast in mouse blood at 5 mg/kg, po measured up to 8 hrs post dose; format: ADME, organism-based; parameters: time < 8 hr, dose 5 mg/kg, route oral; outline: as §2
[15] = AUClast in CD1 mouse at 0.5 mg/kg, iv measured up to 24 hrs post dose; format: ADME, organism-based; parameters: dose 0.5 mg/kg, time < 24 hr, route intravenous; details: in vivo; outline: as §4
[16] = Cytotoxicity against mouse AML-12 cells assessed as reduction in cell viability after 4 hrs by celltiter-glo assay; format: cell-based; details: aml-12, 4 h; outline: as §3
[17] = AUClast in mouse kidney at 5 mg/kg, po measured up to 8 hrs post dose; format: ADME, organism-based; parameters: time < 8 hr, dose 5 mg/kg, route oral; outline: as §2
[18] = Volume of distribution at steady state in CD1 mouse at 0.5 mg/kg, iv measured up to 24 hrs post dose; format: ADME, organism-based; details: in vivo, read-out: Vdss; outline: as §4
Homo sapiens [19] = species: Homo sapiens; assay: Activity at PPAR (unknown origin); outline: as §1
[20] = target: T3, Bile acid receptor (Homo sapiens) (UniProt Q96RI1); assay: Activity at FXR (unknown origin); outline: as §1
T3 sequence (whole entry): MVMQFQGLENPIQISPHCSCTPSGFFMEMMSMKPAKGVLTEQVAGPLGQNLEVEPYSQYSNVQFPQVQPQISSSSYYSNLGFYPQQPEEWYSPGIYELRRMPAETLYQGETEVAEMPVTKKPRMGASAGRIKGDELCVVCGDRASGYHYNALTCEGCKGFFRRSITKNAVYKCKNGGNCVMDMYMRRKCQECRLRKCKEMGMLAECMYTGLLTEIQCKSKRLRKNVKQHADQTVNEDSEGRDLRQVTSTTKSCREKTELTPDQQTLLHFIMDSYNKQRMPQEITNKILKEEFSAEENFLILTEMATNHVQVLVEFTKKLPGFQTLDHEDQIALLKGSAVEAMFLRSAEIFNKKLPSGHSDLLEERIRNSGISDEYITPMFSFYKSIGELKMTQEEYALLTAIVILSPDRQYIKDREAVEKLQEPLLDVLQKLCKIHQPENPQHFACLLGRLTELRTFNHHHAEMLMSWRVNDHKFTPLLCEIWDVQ

Homo sapiens [21] = species: Homo sapiens; assay: Activity at RXR (unknown origin); outline: as §1
Homo sapiens [22] = species: Homo sapiens; assay: Activity at TR (unknown origin); outline: as §1
[23] = target: T4, Vitamin D3 receptor (Homo sapiens) (UniProt P11473); assay: Activity at VDR (unknown origin); outline: as §1
T4 sequence (whole entry): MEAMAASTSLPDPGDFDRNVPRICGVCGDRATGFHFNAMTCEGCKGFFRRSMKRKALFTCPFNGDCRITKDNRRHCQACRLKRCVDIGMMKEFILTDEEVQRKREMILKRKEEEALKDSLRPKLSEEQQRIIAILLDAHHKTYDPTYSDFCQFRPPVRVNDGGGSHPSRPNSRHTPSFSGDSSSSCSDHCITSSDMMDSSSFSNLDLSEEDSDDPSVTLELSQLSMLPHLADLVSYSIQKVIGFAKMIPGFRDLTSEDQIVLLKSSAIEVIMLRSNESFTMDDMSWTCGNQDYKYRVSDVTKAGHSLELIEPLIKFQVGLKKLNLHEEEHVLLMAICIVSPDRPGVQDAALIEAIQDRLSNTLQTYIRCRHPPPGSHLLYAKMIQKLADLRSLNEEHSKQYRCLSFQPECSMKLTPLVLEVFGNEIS

[24] = target: T5, Glucocorticoid receptor (Homo sapiens) (UniProt P04150); assay: Activity at GR (unknown origin); outline: as §1
T5 sequence (whole entry): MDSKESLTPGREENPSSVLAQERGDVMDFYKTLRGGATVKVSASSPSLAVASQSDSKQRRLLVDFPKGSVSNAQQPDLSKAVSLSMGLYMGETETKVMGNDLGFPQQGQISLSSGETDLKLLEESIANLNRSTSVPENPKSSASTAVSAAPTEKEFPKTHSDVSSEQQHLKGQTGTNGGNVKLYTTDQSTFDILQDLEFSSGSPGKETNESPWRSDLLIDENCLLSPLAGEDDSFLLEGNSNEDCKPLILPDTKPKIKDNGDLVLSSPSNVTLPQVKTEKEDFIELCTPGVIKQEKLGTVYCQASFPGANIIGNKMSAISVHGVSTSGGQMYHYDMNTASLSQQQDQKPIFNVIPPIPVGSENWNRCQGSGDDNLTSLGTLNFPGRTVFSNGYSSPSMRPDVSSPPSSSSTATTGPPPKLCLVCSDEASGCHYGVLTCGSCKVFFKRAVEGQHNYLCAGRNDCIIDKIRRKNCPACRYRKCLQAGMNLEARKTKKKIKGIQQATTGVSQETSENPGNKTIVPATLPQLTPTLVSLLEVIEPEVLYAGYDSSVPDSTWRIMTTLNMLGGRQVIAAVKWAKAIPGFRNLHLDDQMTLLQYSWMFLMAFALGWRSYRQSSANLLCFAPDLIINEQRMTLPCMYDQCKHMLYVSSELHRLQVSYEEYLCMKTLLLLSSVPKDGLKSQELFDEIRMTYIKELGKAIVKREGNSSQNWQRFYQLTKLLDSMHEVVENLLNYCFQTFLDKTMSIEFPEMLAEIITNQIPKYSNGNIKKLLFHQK

Homo sapiens [25] = species: Homo sapiens; assay: Activity at LXR (unknown origin); outline: as §1
[26] = target: T1, 2-amino-3-carboxymuconate-6-semialdehyde decarboxylase; assay: Inhibition of ACMSD in human primary hepatocytes assessed as increase in intracellular NAD+ levels at 5 uM after 48 hrs by NAD/NADH-Glo assay; format: cell-based
Target sequence in this assay (Q8TDX5 whole entry, looked up): as the sequence (Q8TDX5 whole entry) above

[27] = target: Kynurenine 3-monooxygenase (Rattus norvegicus, UniProt O88867); assay: Inhibition of rat liver KMO using [3,5-3H]-kynurenine substrate
Sequence of Kynurenine 3-monooxygenase (O88867 whole entry): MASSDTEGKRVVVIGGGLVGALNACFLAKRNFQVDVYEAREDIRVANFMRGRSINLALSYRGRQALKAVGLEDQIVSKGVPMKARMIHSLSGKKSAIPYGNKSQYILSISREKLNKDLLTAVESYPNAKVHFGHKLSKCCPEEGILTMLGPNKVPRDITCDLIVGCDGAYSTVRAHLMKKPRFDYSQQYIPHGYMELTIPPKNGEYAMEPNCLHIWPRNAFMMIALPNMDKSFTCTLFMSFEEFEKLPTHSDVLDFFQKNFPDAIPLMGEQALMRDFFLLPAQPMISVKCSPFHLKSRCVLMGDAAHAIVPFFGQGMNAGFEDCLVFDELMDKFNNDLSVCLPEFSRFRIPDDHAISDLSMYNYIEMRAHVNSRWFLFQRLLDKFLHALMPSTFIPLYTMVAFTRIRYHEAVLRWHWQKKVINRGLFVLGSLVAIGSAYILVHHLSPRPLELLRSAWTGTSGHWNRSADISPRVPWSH

Sequence of Cytochrome P450 2C19 (P33261 whole entry): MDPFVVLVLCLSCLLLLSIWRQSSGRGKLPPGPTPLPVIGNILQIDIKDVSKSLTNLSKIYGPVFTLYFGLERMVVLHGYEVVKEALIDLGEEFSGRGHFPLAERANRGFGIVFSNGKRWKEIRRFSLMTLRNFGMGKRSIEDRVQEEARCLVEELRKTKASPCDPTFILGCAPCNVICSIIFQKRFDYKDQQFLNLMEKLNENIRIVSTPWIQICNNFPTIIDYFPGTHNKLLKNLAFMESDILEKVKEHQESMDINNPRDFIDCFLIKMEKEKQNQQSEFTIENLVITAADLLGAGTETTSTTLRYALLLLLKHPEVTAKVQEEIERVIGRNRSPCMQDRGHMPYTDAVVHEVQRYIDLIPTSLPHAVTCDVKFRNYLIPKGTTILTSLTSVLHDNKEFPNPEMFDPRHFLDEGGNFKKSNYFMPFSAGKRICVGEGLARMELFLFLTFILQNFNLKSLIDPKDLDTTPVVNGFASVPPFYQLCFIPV
Sequence of Voltage-gated inwardly rectifying potassium channel KCNH2 (Q12809 whole entry): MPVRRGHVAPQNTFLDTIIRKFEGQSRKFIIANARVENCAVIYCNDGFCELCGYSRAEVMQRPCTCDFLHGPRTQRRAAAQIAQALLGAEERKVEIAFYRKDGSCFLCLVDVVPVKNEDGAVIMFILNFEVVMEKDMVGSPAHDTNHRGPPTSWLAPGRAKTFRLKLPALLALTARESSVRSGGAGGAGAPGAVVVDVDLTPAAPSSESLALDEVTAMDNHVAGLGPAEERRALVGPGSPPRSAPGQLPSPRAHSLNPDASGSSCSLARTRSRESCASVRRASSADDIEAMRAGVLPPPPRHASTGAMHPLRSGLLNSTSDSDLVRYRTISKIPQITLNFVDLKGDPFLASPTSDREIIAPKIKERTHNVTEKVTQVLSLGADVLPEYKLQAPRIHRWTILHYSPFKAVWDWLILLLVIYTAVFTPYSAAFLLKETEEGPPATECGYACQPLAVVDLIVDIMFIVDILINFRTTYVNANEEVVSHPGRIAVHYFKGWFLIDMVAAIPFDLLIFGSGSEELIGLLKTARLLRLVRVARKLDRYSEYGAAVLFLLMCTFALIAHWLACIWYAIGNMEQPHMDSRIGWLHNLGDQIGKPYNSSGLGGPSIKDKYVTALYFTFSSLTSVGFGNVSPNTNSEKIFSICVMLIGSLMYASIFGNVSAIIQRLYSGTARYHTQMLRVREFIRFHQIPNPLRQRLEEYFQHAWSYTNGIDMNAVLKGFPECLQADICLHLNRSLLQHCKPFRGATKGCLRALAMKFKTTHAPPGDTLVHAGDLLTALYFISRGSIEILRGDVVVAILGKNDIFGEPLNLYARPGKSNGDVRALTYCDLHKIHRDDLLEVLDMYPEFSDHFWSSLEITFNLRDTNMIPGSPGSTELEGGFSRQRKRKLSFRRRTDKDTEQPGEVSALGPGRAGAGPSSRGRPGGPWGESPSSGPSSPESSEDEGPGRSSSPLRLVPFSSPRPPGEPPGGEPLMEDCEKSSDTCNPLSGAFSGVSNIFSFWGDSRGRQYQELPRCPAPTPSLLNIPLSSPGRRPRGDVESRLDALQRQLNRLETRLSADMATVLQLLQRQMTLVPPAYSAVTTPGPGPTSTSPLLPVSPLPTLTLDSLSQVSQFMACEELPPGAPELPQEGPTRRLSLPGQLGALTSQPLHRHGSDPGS

Papp A→B at 1.5 h, 3 µM [1]: 0.584 ×10⁻⁶ cm/s
IC50 [2]: 3 nM
Activity [3]: Not Active
Cmax [4]: 255 ng/mL
Drug uptake [5]: Not Active
bioavailability [6]: 2.3%
AUC(0-t) at 8 h [7]: 4290 ng·h/mL
half-life [8]: 4.02 h
Drug uptake [10]: Not Active
Tmax [11]: 2 h
IC50 (Cytochrome P450 2C19): 100 nM
solubility at 24 h [12]: 1000 µg/mL (≈ 2540 µM)
clearance [13]: 1.2 mL/min/kg
AUC(0-t) at 8 h [14]: 1620 ng·h/mL
AUC(0-t) at 24 h [15]: 6900 ng·h/mL
AUC(0-t) at 8 h [17]: 2830 ng·h/mL
Vd [18]: 0.306 L/kg
Structure (SMILES): N#Cc1c(-c2cccs2)nc(SCc2cccc(-c3nn[nH]n3)c2)[nH]c1=O
Activity (HepG2): Non-Toxic
inhibition (INH) [9]: Not Active
Activity [16]: Non-Toxic

IC50 [2]: 1050 nM
Structure (SMILES): O=C(O)c1cccc(CSc2nc(-c3ccccc3)cc(=O)[nH]2)c1

IC50 [2]: 4450 nM
Structure (SMILES): N#Cc1c(-c2ccccc2)nc(SCc2ccccc2)[nH]c1=O

IC50 [2]: 45 nM
Structure (SMILES): N#Cc1c(-c2ccccc2)nc(SCc2cccc(C(=O)O)c2)[nH]c1=O

IC50 [2]: 151 nM
Structure (SMILES): O=C(O)c1cccc(CSc2nc(-c3ccccc3)c(Cl)c(=O)[nH]2)c1

IC50 [2]: 99 nM
Structure (SMILES): O=C(O)c1cccc(CSc2nc(-c3ccccc3)c(Br)c(=O)[nH]2)c1

IC50 [2]: 1750 nM
Structure (SMILES): N#Cc1c(-c2cccs2)nc(SCc2cccc(C(=O)NO)c2)[nH]c1=O

IC50 [2]: 316 nM
Structure (SMILES): N#Cc1c(Cl)nc(SCc2cccc(C(=O)O)c2)nc1-c1ccccc1

IC50 [2]: 3350 nM
Structure (SMILES): N#Cc1c(-c2cccs2)nc(SCc2cccc(-c3noc(C(F)(F)F)n3)c2)[nH]c1=O

Activity (Homo sapiens [19]): inactive
Activity [20]: inactive
Activity (Homo sapiens [21]): inactive
Activity (Homo sapiens [22]): inactive
Activity [23]: inactive
Activity [24]: inactive
Activity (Homo sapiens [25]): inactive
inhibition [26]: Active
Structure (SMILES): N#Cc1c(-c2cccs2)nc(SCc2cccc(-c3nnn[nH]3)c2)[nH]c1=O

IC50 [2]: 89 nM
Structure (SMILES): N#Cc1c(C2CCCCC2)nc(SCc2cccc(C(=O)O)c2)[nH]c1=O

IC50 [2]: 20 nM
Structure (SMILES): N#Cc1c(-c2cccs2)nc(SCc2cccc(C(=O)O)c2)[nH]c1=O

IC50 [27]: 20 nM
Structure (SMILES): O=C(O)C1CC1C(=O)c1ccc(Cl)c(Cl)c1 (stereo not given)

IC50 [2]: 1900 nM
Structure (SMILES): Cc1nc(SCc2cccc(C(=O)O)c2)[nH]c(=O)c1C#N
